ChEMBL document CHEMBL1914459 (Bioorg Med Chem Lett, 2011)
The source made the active and inactive calls. The rule behind the calls is not given here.

Columns and labels:
[1] = Inhibition of human recombinant aldose reductase 2 after 15 mins by spectrophotometry analysis
[2] = biological target: Prostaglandin G/H synthase 1 (Homo sapiens) (UniProt P23219); assay: Inhibition of COX1 assessed as inhibition of arachidonic acid-induced platelet aggregation at >/= 1 uM
[3] = biological target: T1, Prostaglandin D2 receptor 2 (Homo sapiens, UniProt Q9Y5Y4); assay: Antagonist activity against human CRTh2 receptor in human eosinophils assessed as inhibition of DK-PGD2-induced CD11b expression; assay type: functional
T1 sequence (Q9Y5Y4 whole entry): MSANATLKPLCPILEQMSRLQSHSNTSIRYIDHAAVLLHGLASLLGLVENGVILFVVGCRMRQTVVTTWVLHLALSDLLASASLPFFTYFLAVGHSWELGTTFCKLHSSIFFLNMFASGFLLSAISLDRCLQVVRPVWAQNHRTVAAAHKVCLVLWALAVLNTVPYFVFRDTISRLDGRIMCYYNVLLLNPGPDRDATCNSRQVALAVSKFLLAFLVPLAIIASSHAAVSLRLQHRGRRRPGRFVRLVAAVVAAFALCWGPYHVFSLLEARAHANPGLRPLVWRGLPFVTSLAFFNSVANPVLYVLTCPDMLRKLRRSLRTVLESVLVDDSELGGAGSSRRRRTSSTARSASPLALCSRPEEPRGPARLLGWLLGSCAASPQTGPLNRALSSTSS

[4] = Clearance in Sprague-Dawley rat at 1 mg/kg, iv; assay type: ADME, organism-based; design: dose 1 mg/kg, route intravenous; details: in vivo
[5] = biological target: T2, Thromboxane A2 receptor (Homo sapiens) (UniProt P21731); assay: Antagonist activity at prostanoid TP receptor assessed as inhibition of arachidonic acid-induced platelet aggregation at >/= 1 uM; assay type: functional
T2 sequence (whole entry): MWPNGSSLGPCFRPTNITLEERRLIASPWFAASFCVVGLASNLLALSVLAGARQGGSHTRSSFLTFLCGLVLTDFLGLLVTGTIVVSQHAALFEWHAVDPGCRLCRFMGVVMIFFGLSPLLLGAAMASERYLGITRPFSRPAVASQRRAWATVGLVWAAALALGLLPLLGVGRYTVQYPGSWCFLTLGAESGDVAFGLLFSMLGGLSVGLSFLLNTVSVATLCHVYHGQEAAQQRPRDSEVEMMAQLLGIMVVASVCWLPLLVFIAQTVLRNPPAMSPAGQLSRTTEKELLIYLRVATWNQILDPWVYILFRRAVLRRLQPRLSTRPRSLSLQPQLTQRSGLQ

[6] = biological target: T1, Prostaglandin D2 receptor 2; assay: Displacement of [3H]PGD2 from human CRTH2 receptor
How it was run: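 Radioligand binding with ³H-PGD₂ as the labelled ligand; IC₅₀ reported as mean of n >2 measurements.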

[7] = Lipophilicity, log D of the compound at pH 7.4; details: buffer
Cytochrome P450 2D6 = Cytochrome P450 2D6 (Homo sapiens, UniProt P10635); assay: Inhibition of CYP2D6; assay type: ADME
Cytochrome P450 1A2 = biological target: T3, Cytochrome P450 1A2 (Homo sapiens, UniProt P05177); assay: Inhibition of CYP1A2; assay type: ADME
T3 sequence (P05177 whole entry): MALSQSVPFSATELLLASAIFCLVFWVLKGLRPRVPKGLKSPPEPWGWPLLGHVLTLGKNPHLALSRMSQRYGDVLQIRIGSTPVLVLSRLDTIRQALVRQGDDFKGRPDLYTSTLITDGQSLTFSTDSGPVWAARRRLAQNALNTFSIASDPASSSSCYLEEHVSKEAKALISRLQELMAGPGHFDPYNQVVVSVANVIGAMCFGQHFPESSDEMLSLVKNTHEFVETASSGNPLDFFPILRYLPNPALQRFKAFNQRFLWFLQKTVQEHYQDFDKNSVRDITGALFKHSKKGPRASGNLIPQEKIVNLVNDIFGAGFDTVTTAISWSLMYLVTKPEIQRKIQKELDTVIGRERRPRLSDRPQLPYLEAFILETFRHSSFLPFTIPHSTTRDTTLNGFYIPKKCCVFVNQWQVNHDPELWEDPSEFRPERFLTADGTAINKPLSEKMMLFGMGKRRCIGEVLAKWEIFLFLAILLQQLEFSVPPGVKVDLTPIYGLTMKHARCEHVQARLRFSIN

[8] = Volume of distribution at steady state in Sprague-Dawley rat at 1 mg/kg, iv; assay type: ADME, organism-based; design: dose 1 mg/kg, route intravenous; details: in vivo, read-out: Vdss
[9] = Intrinsic clearance in rat hepatocytes assessed as per 1 x 10^6 cells
[10] = Half life in Sprague-Dawley rat at 1 mg/kg, iv; assay type: ADME, organism-based; design: dose 1 mg/kg, route intravenous; details: in vivo
Cytochrome P450 3A4 = Cytochrome P450 3A4 (Homo sapiens, UniProt P08684); assay: Inhibition of CYP3A4; assay type: ADME
Cytochrome P450 2C9 = Cytochrome P450 2C9 (Homo sapiens, UniProt P11712); assay: Inhibition of CYP2C9; assay type: ADME
[11] = Oral bioavailability in Sprague-Dawley rat at 4 mg/kg; assay type: ADME, organism-based; details: in vivo
[12] = biological target: T4, Prostaglandin D2 receptor (Homo sapiens) (UniProt Q13258); assay: Antagonist activity at prostanoid DP1 receptor; assay type: functional
T4 sequence (whole entry): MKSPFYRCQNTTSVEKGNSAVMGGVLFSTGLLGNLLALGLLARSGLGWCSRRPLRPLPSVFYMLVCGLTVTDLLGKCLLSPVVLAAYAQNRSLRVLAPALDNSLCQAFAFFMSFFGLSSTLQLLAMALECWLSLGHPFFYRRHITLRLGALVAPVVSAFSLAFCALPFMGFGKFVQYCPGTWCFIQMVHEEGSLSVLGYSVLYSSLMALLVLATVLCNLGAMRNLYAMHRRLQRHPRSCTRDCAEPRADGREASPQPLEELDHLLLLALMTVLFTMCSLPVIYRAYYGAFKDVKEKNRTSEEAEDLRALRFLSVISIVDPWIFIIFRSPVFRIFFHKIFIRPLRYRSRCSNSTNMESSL

Cytochrome P450 3A4, sequence (P08684 whole entry): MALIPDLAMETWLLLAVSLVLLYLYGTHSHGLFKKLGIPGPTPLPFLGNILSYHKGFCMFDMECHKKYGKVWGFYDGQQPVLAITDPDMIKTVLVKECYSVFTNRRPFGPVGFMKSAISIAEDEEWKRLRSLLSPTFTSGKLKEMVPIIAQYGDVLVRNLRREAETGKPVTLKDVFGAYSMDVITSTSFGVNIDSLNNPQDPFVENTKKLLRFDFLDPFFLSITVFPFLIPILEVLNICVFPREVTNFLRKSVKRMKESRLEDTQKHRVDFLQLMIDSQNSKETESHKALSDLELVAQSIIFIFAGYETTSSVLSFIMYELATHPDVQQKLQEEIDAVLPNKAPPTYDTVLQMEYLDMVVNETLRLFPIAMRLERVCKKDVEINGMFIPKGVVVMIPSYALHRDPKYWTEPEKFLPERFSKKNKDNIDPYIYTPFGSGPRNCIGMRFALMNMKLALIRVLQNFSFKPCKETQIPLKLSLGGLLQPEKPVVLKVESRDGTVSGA
Prostaglandin G/H synthase 1 (Homo sapiens), sequence (P23219 whole entry): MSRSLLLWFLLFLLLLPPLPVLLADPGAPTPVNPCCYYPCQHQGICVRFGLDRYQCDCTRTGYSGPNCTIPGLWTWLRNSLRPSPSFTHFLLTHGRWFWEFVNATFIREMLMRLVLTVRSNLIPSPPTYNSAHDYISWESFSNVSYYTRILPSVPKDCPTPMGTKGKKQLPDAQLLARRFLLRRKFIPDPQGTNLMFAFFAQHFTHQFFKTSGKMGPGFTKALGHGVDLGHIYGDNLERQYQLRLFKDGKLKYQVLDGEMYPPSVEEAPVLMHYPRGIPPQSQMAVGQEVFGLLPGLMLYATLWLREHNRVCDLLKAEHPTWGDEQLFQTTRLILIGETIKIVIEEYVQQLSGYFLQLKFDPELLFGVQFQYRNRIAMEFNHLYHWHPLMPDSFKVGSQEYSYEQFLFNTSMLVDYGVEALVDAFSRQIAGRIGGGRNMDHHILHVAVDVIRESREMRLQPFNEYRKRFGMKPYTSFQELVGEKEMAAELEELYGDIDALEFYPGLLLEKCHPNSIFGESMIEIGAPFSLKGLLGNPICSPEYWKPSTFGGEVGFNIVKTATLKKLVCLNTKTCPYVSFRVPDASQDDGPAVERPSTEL
Cytochrome P450 2C9, sequence (P11712 whole entry): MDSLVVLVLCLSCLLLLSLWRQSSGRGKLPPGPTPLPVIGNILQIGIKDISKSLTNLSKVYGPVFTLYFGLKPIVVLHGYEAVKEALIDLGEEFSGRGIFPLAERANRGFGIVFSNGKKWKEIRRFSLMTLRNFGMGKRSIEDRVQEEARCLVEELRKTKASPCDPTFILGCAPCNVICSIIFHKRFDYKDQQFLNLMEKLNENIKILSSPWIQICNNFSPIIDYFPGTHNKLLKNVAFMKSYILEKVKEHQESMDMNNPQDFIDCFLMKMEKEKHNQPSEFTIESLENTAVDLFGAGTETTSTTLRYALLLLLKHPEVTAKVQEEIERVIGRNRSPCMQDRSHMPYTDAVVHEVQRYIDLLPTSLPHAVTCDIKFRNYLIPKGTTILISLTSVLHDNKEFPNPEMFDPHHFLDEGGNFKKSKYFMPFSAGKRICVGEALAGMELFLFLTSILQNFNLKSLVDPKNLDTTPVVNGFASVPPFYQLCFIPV
Cytochrome P450 2D6, sequence (P10635 whole entry): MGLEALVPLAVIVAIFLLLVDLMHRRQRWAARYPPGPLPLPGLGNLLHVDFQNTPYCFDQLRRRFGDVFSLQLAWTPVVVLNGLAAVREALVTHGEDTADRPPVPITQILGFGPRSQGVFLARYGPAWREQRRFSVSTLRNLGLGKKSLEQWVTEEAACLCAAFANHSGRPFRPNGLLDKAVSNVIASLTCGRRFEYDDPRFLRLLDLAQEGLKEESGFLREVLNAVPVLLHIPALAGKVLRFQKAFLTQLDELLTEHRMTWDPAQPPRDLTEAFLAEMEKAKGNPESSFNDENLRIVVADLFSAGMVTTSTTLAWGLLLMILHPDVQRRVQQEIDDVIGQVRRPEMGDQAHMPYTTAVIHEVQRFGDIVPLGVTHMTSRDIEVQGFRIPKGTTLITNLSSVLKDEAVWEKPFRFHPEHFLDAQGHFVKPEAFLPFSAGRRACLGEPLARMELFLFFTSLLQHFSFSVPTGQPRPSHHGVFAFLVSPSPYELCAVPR

IC50 [1]: 2510 nM
inhibition [2]: inactive
IC50 [3]: 10 nM
clearance [4]: 4 mL/min/kg
inhibition [5]: inactive
IC50 [6]: 4.3 nM
logD [7]: -0.2
IC50 (Cytochrome P450 2D6): > 10 µM
IC50 (Cytochrome P450 1A2): > 10 µM
Vd [8]: 0.5 L/kg
hepatocyte CLint [9]: 1 µL/min/1e6 cells
half-life [10]: 114 min
IC50 (Cytochrome P450 3A4): > 10 µM
IC50 (Cytochrome P450 2C9): > 10 µM
bioavailability [11]: 63%
Activity [12]: inactive
SMILES: CC(=O)Nc1cccc2c1c(Sc1ccc(Cl)cc1)c(C)n2CC(=O)O [AZD1981]
